The values below come from PubChem BioAssay.

Activity calls are given as the source filed them.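 The calls were made as follows, unless noted: active = inhibition at or above 50% relative to wild type and mutant plate controls; inactive = inhibition below 50%.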

A short description of assay [1]: inhibitors of TNFa-induced NFkB p65 translocation, primary screen, imaging, HUVEC, MLSMR starter and 10KST1 sets (AID 438;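 active = inhibition above 20% together with a positive visual image hit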;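 also: compound added about 3h40 before a 20 min TNFalpha stimulation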;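 as to inhibition: signal is the nuclear over cytoplasmic p65 intensity ratio per well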). Conditions: HUVEC TNFa-induced p65 nuclear translocation; cell count: measured here: nuclei count (cytotoxicity indicator), at 2.08 µM; inhibition: at 2 µM, stronger effect = higher value, 0% TNFa-plus-vehicle, 100% no-TNFa wells.
The nature of assay [2]: endothelial E-selectin expression blockers – imaging, HUVEC, immunofluorescence, MLSMR starter and 10KST1 sets, primary screen (AID 487;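 active = visually confirmed hit in the image check and inhibition above 20%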;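 as to inhibition: signal is fraction of cell area covered by stained E-selectin grains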;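 as to nuclei count: 100% = median nuclei count of all wells on the same plate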). The conditions noted are these: HUVEC TNFalpha-induced E-selectin immunofluorescence imaging, at 2 µM; inhibition: stronger effect = higher value; nuclei count: measured here: cell number, toxicity.
Assay [3] is described as follows: Primary imaging screen for DUSP6 inhibitors that restore phospho-Erk in transfected HeLa cells, chemical complementation (AID 609;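 active = compounds giving at least 50% inhibition in the cell-based MKP-3 phosphatase rescue imaging test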;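 as to inhibition: phospho-Erk level distribution per well compared with pooled transfected vehicle control wells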). The conditions noted are these: HeLa MKP-3 transfected, phospho-Erk imaging KS statistic, at 10 µM, cells stimulated with TPA for 15 min.
The target of assay [4] is Dual specificity protein phosphatase 6 (Homo sapiens) (UniProt Q16828). The assay is described as above. Conditions: HeLa MKP-3 transfected, phospho-Erk imaging KS statistic; at 10 µM; stronger effect = higher value; cells stimulated with TPA for 15 min.
In assay [5] the target is Voltage-gated potassium channel subunit beta-2 (Rattus norvegicus) (UniProt P62483). Kind of assay: inhibitors of rat Kvbeta2 reductase activity – biochemical, NADPH fluorescence, primary screen (AID 622;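 active = fluorescence slope higher than the sample average by over 3 SD, cut at about -0.22 in these data, passing the limit was not always enough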;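 also: slope of raw intensity against log time taken from 70 to 1610 s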). Conditions: recombinant KvBeta, 4-cyanobenzaldehyde reduction, at 10 µM, stronger effect = higher value.
The target is the same in assay [6]. Kind of assay: enhancers of rat Kvbeta2 NADPH turnover – biochemical, NADPH fluorescence, primary screen (AID 623;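 active = NADPH fluorescence slope more negative than the mean of all samples by about 3 SD, 99.7% confidence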;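 also: fluorescence intensity change per second fitted from 20 to 320 s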). The conditions noted are these: Recombinant KvBeta, NADPH fluorescence decrease slope, 10 min; at 10 µM; stronger effect = lower value.
The target of assay [7] is Muscarinic acetylcholine receptor M4 (Homo sapiens) (UniProt P08173). Kind of assay: M4-linked GIRK flux change, two-sided – cell-based, HEK293 M4/GIRK, thallium flux, BTC-AM, M4 allosteric agonist project, primary screen (AID 625;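 active = fluorescence slope after compound addition differing from the mean of all tested samples at 99.7% confidence, mostly higher but some lower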;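 also: thallium influx through GIRK channels coupled to M4 in HEK293 cells with BTC-AM dye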). Conditions: at 10 µM, actives lie on both sides. In a few lines:
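System: HEK293 cells with M4 receptor and GIRK channels | Incubation: Cells overnight at 37 °C, BTC-AM loading 1 h, reads 2 min total | Technique: Kinetic BTC-AM fluorescence sampled at 1 Hz, 10 s pre-addition baseline | Measure: Post-addition slope, 15–24 s, of baseline-normalized fluorescence | Control set: Carbachol positive, DMSO negative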

The nature of assay [8]: inhibitors of larval lipid processing in zebrafish, primary screen, whole organism, PED6 fluorescence, gall bladder and intestine (AID 686;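 active = a full or partial loss of lipid-probe fluorescence in the fish gall bladder, intestine or both, judged by eye; inactive = no fluorescence loss, or compound toxic to the fish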;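 also: larvae 5 to 7 days old with five fish per well; signal comes from phospholipase A2 cleavage of quenched PED6 carried via bile; overnight exposure to compound and PED6 before scoring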). Conditions: Zebrafish larvae PED6 lipid processing, fluorescence scoring; screened at 20 µM (by protocol). In a few lines:
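Test system – live zebrafish larvae aged 5-7 days, whole organism · Buffer or medium – E3 fish medium · Reagent – quenched phospholipase substrate PED6, 100 nM final, ingested by larvae · Doses – 20 µM single dose · Incubation – overnight compound and PED6 incubation · Technique – visual fluorescence microscopy scoring of gall bladder, gut · Read-out basis – visual per-well fluorescence inhibition score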

The nature of assay [9]: loss of swimming-algae plug formation – whole organism, Chlamydomonas reinhardtii, WT vs cilia-less mutant, absorbance, 96-well, primary screen (AID 463189).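 Also: 0% = wild type cc124 cells in DMSO and 100% = ciliumless bld1 mutant cells.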 Conditions: Chlamydomonas reinhardtii gravitaxis, OD600 absorbance, 2 days; at 10 µM; stronger effect = higher value.
Setting [10] is: measured here: cell density z-score.
Setting [11] is: measured here: nuclear c-Myc green intensity z-score.
[12] abbreviates: measured here: nuclear pErk red intensity z-score, stronger effect = higher value.

Dual specificity protein phosphatase 6 (Homo sapiens), sequence (Q16828 whole entry, looked up): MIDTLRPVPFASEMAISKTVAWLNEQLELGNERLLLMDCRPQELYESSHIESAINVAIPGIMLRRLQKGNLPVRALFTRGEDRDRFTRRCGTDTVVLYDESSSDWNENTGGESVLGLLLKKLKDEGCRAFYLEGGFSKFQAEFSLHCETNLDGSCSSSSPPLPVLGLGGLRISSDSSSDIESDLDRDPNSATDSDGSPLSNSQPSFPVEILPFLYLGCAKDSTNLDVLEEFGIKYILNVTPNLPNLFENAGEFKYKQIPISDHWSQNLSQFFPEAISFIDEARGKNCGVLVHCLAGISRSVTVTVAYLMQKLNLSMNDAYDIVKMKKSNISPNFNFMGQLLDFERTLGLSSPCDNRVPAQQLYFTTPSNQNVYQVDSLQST
Voltage-gated potassium channel subunit beta-2 (Rattus norvegicus), sequence (P62483 whole entry, looked up): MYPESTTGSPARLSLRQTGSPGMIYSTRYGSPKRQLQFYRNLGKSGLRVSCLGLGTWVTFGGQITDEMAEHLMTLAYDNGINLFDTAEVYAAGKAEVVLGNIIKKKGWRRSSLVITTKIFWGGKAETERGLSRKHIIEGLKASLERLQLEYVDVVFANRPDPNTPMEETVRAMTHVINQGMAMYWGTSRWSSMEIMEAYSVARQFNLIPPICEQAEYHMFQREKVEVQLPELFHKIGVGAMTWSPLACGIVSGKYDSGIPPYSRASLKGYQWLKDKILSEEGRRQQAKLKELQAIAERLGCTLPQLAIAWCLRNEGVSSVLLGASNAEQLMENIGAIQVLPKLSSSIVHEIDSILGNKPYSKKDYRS
Muscarinic acetylcholine receptor M4 (Homo sapiens), sequence (P08173 whole entry, looked up): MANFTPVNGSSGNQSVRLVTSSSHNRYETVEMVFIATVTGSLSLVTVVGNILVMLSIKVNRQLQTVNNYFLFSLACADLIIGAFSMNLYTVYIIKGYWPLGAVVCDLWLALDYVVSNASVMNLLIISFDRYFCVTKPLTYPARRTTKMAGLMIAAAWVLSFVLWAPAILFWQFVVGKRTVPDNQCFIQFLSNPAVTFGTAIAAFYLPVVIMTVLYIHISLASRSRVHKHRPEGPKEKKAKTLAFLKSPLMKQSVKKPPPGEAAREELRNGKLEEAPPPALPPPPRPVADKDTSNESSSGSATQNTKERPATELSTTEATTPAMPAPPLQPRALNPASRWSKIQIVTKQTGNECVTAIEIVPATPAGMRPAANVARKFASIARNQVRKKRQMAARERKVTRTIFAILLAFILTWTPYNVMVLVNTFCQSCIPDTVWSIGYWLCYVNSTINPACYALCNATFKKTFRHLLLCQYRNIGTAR

The term inhibition denotes the drop in the measured response relative to a control, in per cent. In the case of `COc1ccccc1C1CC(c2ccc(Cl)cc2)Nc2nc(N)nn21` (stereo not given), the cell count in assay [1] worked out at 404. In addition, the inhibition is 0% (inactive) in assay [1], -104% (inactive) in assay [2], 11.9% (inactive) in assay [4] and -3.22% (inactive) in assay [9]. Moreover, the nuclei count in assay [2] came out at 146%. Moreover, the z-score in assay [3] (setting [10]) was -0.136; in assay [3] (setting [11]), -0.282; in assay [3] (setting [12]), -0.582. Also, the fluorescence slope was -0.459 (inactive) in [5] and 0.00483 (inactive) in assay [7]. Also, in assay [6], the NADPH fluorescence slope is -0.000104 (inactive). For the same compound, the compound was classed as inactive in assay [8].
Turning to `CCSC1=C(C#N)C(c2cccs2)C(C(=O)OC)=C(C)N1` (stereo not given), the cell count in assay [1] was found to be 704. The inhibition was -1% (inactive) in assay [1], -26.7% (inactive) in assay [2], 2.46% (inactive) in assay [4] and -1.08% (inactive) in assay [9]. This compound also came in with a nuclei count in assay [2] of 161%. Moreover, the z-score is 1.09 in assay [3] (setting [10]), -0.139 in [3] (setting [11]) and -1.35 in assay [3] (setting [12]). Further, the fluorescence slope was -0.442 (inactive) in [5] and 0.00541 (inactive) in assay [7]. For the same compound, in assay [6], the NADPH fluorescence slope is -5.3e-05 (inactive). Besides, in [8], the call was inactive.
On to `CSc1nc2[nH]c3c(c2c2nnnn12)CCCC3`, for which the cell count in assay [1] was determined as 571. The inhibition is -2.3% (inactive) in [1], -139% (inactive) in [2], 13.4% (inactive) in assay [4] and 79.4% (active) in [9]. In assay [2], the nuclei count is 145%. For the same compound, the z-score in assay [3] (setting [10]) is 0.625; in [3] (setting [11]), 0.274; in assay [3] (setting [12]), -0.282. Further, the fluorescence slope is -0.341 (inactive) in assay [5] and 0.00402 (inactive) in [7]. Further, the NADPH fluorescence slope in assay [6] is 0.000139 (inactive). Besides, the compound was classed as inactive in assay [8].
Regarding `CCCNC1=C(C)C(=O)CC1`, the cell count in [1] worked out at 602. In addition, the inhibition in [1] is -0.5% (inactive); in assay [2], -37.1% (inactive); in [4], -0.233% (inactive); in assay [9], 3.26% (inactive). This compound yielded a nuclei count in assay [2] of 120%. Besides, the z-score is -1.42 in assay [3] (setting [10]), 0.756 in assay [3] (setting [11]) and 1.36 in assay [3] (setting [12]). Besides, the values for the fluorescence slope in assay [5] and in assay [7] were -0.481 (inactive) and 0.00471 (inactive), respectively. In addition, the NADPH fluorescence slope in assay [6] was -4.1e-05 (inactive). For the same compound, the outcome in assay [8] was inactive.
With `N#Cc1c(N)nc(SCC(=O)NCc2ccc3c(c2)OCO3)c(C#N)c1-c1cccs1`, the cell count in assay [1] stood at 577. Moreover, the inhibition in assay [1] was -0.3% (inactive); in assay [2], 53.2% (inactive); in assay [4], 6.04% (inactive); in assay [9], -14% (inactive). For the same compound, the nuclei count in assay [2] amounted to 115%. Moreover, the z-score in assay [3] (setting [10]) was 0.98; in assay [3] (setting [11]), 1.31; in assay [3] (setting [12]), -0.212. In addition, the fluorescence slope was -0.493 (inactive) in [5] and 0.00636 (inactive) in assay [7]. Besides, in assay [6], the NADPH fluorescence slope was -6.7e-05 (inactive). In assay [8], the result was inactive.
With `CCN1CCc2c(C#N)c(NCc3ccccc3)nc(N(CC)CC)c2C1`, in assay [1], the cell count was 554. The inhibition is -13.9% (inactive) in assay [1], -108% (inactive) in assay [2], 3.49% (inactive) in assay [4] and 119% (active) in assay [9]. In [2], the nuclei count was 141%. Further, the z-score was 0.401 in [3] (setting [10]), -1.69 in assay [3] (setting [11]) and 0.375 in assay [3] (setting [12]). Also, the fluorescence slope in assay [5] was -0.439 (inactive); in assay [7], 0.00477 (inactive). Moreover, the NADPH fluorescence slope in assay [6] was -0.000126 (inactive). The compound was classed as inactive in assay [8].
Consider `COCC(C)Nc1ncnc2c1cnn2-c1ccc(Cl)cc1` (stereo not given), for which the cell count in assay [1] was 607. The inhibition in assay [1] is -19.2% (inactive); in [2], -34.4% (inactive); in assay [4], 3.42% (inactive); in assay [9] it was 18.7% (inactive). In assay [2], this compound returned a nuclei count of 170%. In addition, the z-score in [3] (setting [10]) is 1.51; in [3] (setting [11]), -0.865; in assay [3] (setting [12]), 0.282. In addition, the values for the fluorescence slope in assay [5] and in assay [7] were -0.398 (inactive) and 0.00516 (inactive), respectively. Moreover, the NADPH fluorescence slope in assay [6] is -1.2e-05 (inactive). Further, in [8], the result was inactive.
On to `COC(=O)c1ccccc1OCc1cccc(C)n1`, for which the cell count in [1] is 642. Also, the inhibition in [1] is -3.5% (inactive); in assay [2], -85% (inactive); in assay [4] it was 1.9e-07% (inactive); in assay [9] it was -11.3% (inactive). This compound yielded a nuclei count in [2] of 138%. Besides, the z-score in assay [3] (setting [10]) was 0.411; in assay [3] (setting [11]), 0.832; in assay [3] (setting [12]), -0.721. Further, the fluorescence slope is -0.495 (inactive) in [5] and 0.00518 (inactive) in [7]. Moreover, the NADPH fluorescence slope in [6] is -3.1e-05 (inactive). Also, the outcome in assay [8] was inactive.
As to `CCc1nc(NCC2CCCO2)c(C#N)c2c1COC(C)(C)C2` (stereo not given), the cell count in assay [1] turned out to be 550. For the same compound, the inhibition in [1] was -12.7% (inactive); in [2], 2% (inactive); in assay [4], 1.9e-07% (inactive); in [9] it was -12.9% (inactive). The nuclei count in [2] was determined as 127%. For the same compound, the z-score is -0.137 in [3] (setting [10]), -0.0587 in assay [3] (setting [11]) and 0.863 in assay [3] (setting [12]). Besides, the fluorescence slope in assay [5] was -0.316 (inactive); in [7] it was 0.00695 (inactive). The NADPH fluorescence slope in [6] was -4e-05 (inactive). Besides, the result in [8] was inactive.
As for `Cc1ccc(-n2ncc3c(NCc4cccnc4)ncnc32)c(C)c1`, the cell count in [1] worked out at 623. The inhibition in assay [1] was -10.1% (inactive); in assay [2], 33.3% (inactive); in assay [4] it was 1.42% (inactive); in assay [9], -12.1% (inactive). In [2], the nuclei count was 103%. The z-score was -0.852 in [3] (setting [10]), 0.459 in assay [3] (setting [11]) and 0.734 in [3] (setting [12]). Besides, the fluorescence slope is -0.325 (inactive) in assay [5] and 0.00518 (inactive) in [7]. The NADPH fluorescence slope in [6] was -4.3e-05 (inactive). For the same compound, the compound was called inactive in assay [8].
